The values that follow come from ChEMBL document CHEMBL1149024, “Naturally occurring antiacne agents” (1994).

Experiment [1] relates to Cutibacterium acnes. As to the kind of experiment: Antimicrobial activity Propionibacterium acnes ATCC 11827 after 2 days by broth dilution method. It counts as functional. The note with it: Cutibacterium acnes, ATCC 11827, 48 h; for MIC: read-out: MIC. The method, boiled down: (§1)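 Serial twofold dilutions in DMF; 30 µl of each added to 3 ml NYG broth (0.8% nutrient broth, 0.5% yeast extract, 0.1% glucose), then inoculated with 30 µl of a two-day-old culture. Incubated 2 days at 37°; growth read as turbidity (OD 660 nm). MIC is the lowest concentration giving complete growth inhibition, determined at least twice.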
In general terms: Dilution methods test growth across graded concentrations, often in twofold steps.

For experiment [2], the system named is Cutibacterium acnes. Description: Antimicrobial activity Propionibacterium acnes ATCC 11827 up to 200 ug/ml after 2 days by broth dilution method. It counts as functional, organism-based. The method, boiled down: as §1
The test system of experiment [3] is Cutibacterium acnes. As to the kind of experiment: Antimicrobial activity Propionibacterium acnes ATCC 11827 after 2 days by twofold dilution method in presence of 1000 units of lipase. The format is functional. The note with it: ATCC 11827, 48 h.

Values after ≈ are worked out from the molar mass of the structure shown. Active and inactive are the calls of the source. Bounds are passed on as bounds.

On to `CC1=CCC2C(C1)C2(C)C` (configuration not stated) [CARENE], for which, in experiment [1], the MIC (usually the smallest concentration in the dilution series that meets the test's criterion for growth inhibition) was found to be 50 µg/mL (≈ 367 µM).
As for `CCCCCCCCCCCCCCCCCCO` [CETOSTEARYL ALCOHOL], the MIC in experiment [1] is above 800 µg/mL.
`CCCCCCCCCCCCCCCCO` [CETYL ALCOHOL]: in experiment [1], the MBC (usually the smallest concentration meeting the test's criterion for killing) came to 1.56 µg/mL (≈ 6.43 µM) and the MIC was 0.78 µg/mL (≈ 3.22 µM).
Consider `CC(C)CCC[C@@H](C)[C@H]1CC[C@H]2[C@@H]3CC=C4C[C@@H](O)CC[C@]4(C)[C@H]3CC[C@]12C` [CHOLESTEROL], for which, in experiment [1], the MIC was above 800 µg/mL.
As for `CC(C)=CCC/C(C)=C/[C@H](O)C/C(C)=C/CC/C(C)=C/CO` [CRINITOL], in experiment [1], the MIC turned out to be 25 µg/mL (≈ 81.6 µM).
Take `C=C(C)[C@H]1CC=C(C)CC1` [D-LIMONENE]: the MIC in experiment [1] was found to be 50 µg/mL (≈ 367 µM).
Same read-out and setting: for `CCCCCCCCC(C)O` (configuration not stated) [DECAN-2-OL] the value was 100 µg/mL (≈ 632 µM).
For `CCCCCCCCCCO` [DECANOL], in experiment [1], the MBC is 50 µg/mL (≈ 316 µM) and the minimum inhibitory concentration (MIC) stood at 25 µg/mL (≈ 158 µM).
In the case of `CCCCCCCCCCCC(=O)O` [DODECANOATE], the MIC in experiment [1] was 50 µg/mL (≈ 250 µM).
As to `CCCCCCCCCCCCO` [DODECANOL], in experiment [1], the MBC is 6.25 µg/mL (≈ 33.5 µM) and the MIC was 3.13 µg/mL (≈ 16.8 µM).
Turning to `C=CCc1ccc(O)c(OC)c1` [EUGENOL], the MIC in experiment [1] turned out to be 50 µg/mL (≈ 304 µM).
Still for that read-out and setting: for `CC(C)=CCC/C(C)=C/CC/C(C)=C/CO` [FARNESOL] the value was 6.25 µg/mL (≈ 28.1 µM).
On to `CC(C)=CCC/C(C)=C/CO` [GERANIOL], for which the MIC in experiment [1] was determined as 400 µg/mL (≈ 2590 µM).
As for `CCCCCC/C=C\CCCCCCCc1cccc(O)c1C(=O)O` [GINGKOLIC ACID], in experiment [1], the MIC amounted to 0.78 µg/mL (≈ 2.25 µM).
For `CCCC(O)CC` (configuration not stated) [HEXAN-3-OL], the MIC in experiment [1] is above 800 µg/mL.
Take `CC(C)c1cccc(=O)c(O)c1` [HINOKITIOL]: the MIC in experiment [1] worked out at 12.5 µg/mL (≈ 76.1 µM).
In the case of `c1ccc2[nH]ccc2c1` [INDOLE], the MIC in experiment [1] is 200 µg/mL (≈ 1710 µM).
On the same count and under the same terms, the value for `C/C=C/c1ccc2c(c1)OCO2` [ISOSAFROLE] was 200 µg/mL (≈ 1230 µM); that for `C=CC(C)(O)CCC=C(C)C` (configuration not stated) [LINALOOL] was 200 µg/mL (≈ 1300 µM).
With `C=C1[C@H]2CC[C@@H]3[C@H]2C(C)(C)CCC[C@]13C` [LONGIFORENE], the MIC in experiment [1] was 6.25 µg/mL (≈ 30.6 µM).
For the molecule `CC1CCC(C(C)C)C(O)C1` (configuration not stated) [MENTHOL], in experiment [1], the MIC came out at 400 µg/mL (≈ 2560 µM).
With `C=CCc1ccc(OC)c(OC)c1` [METHYLEUGENOL], the MIC in experiment [1] was 200 µg/mL (≈ 1120 µM).
As for `CCCCCCCCCCCCCCO` [MYRISTYL ALCOHOL], in experiment [1], the MBC stood at 1.56 µg/mL (≈ 7.28 µM) and the MIC worked out at 1.56 µg/mL (≈ 7.28 µM).
With `CC(C)c1oc(=O)cc2c1[C@@H](O)[C@H]1OC(=O)[C@@]3(C)[C@@H](O)[C@H]4O[C@H]4[C@@]2(C)[C@@H]13` [NAGILACTONE C], the MIC in experiment [1] was above 800 µg/mL.
For `CC(C)[C@H]1OC(=O)C=C2C13O[C@@H]3[C@H]1OC(=O)[C@@]3(C)[C@@H](O)CC[C@@]2(C)[C@@H]13` (some centres not stated) [NAGILACTONE E], in experiment [1], the minimum inhibitory concentration (MIC) was above 800 µg/mL.
With `C=CC(C)(O)CC/C=C(\C)CCC=C(C)C` (configuration not stated) [NEROLIDOL], in experiment [1], the MIC came out at 25 µg/mL (≈ 112 µM).
With `CCCCCCCCCO` [NONANOL], in experiment [1], the MBC came to 200 µg/mL (≈ 1390 µM) and the MIC was determined as 100 µg/mL (≈ 693 µM).
Turning to `CCCCCCCCO` [OCTANOL], in experiment [1], the MIC was determined as 200 µg/mL (≈ 1540 µM).
Regarding `CCCCCCCCCCCCCCCOC(=O)CCCCCCCCCCC` [PENTADECANYLDODECANOATE], in experiment [2], the outcome was inactive. In experiment [3], the MIC was 1.56 µg/mL.
As for `CC1(C)CCC[C@]2(C)[C@@H](C=O)C(C=O)=CC[C@@H]12` [POLYGODIAL], the MIC in experiment [1] was 25 µg/mL (≈ 107 µM).
For the molecule `C=CCc1ccc2c(c1)OCO2` [SAFROLE], in experiment [1], the MIC was 50 µg/mL (≈ 308 µM).
On to `O=C(O)c1ccccc1O` [SALICYLIC ACID], for which the MIC in experiment [1] worked out at 400 µg/mL (≈ 2900 µM).
In the case of `CC1=CCC(O)(C(C)C)CC1` (configuration not stated) [TERPINEOL], the MIC in experiment [1] came out at 800 µg/mL (≈ 5190 µM).
In the case of `CC1=CCC(=C(C)C)CC1` [TERPINOLENE], the MIC in experiment [1] was 50 µg/mL (≈ 367 µM).
The same measure, in the same setting: the value for `Cc1ccc(C(C)C)c(O)c1` [THYMOL] was 200 µg/mL (≈ 1330 µM); that for `CC(C)c1c(O)ccc2c1CC[C@H]1C(C)(C)CCC[C@]21C` [TOTAROL] was 0.39 µg/mL (≈ 1.36 µM).
On to `C/C=C/c1cc(OC)c(OC)cc1OC` [TRANS-ASARONE], for which the MIC in experiment [1] amounted to 100 µg/mL (≈ 480 µM).
With `CCCCCCCCCCCCCO` [TRIDECAN-1-OL], in experiment [1], the MBC came out at 3.13 µg/mL (≈ 15.6 µM) and the MIC worked out at 1.56 µg/mL (≈ 7.79 µM).
In the case of `CCCCCCCCCCCO` [UNDECANOL], in experiment [1], the MBC came out at 25 µg/mL (≈ 145 µM) and the MIC came to 12.5 µg/mL (≈ 72.5 µM).
